Measured values pooled from the literature.
Lines come from different studies, so protocols differ.

| SMILES | system | setting | quantity | result |
| --- | --- | --- | --- | --- |
| CC(C)CN(C[C@@H](O)[C@H](Cc1ccccc1)NC(=O)O[C@H]1CO[C@H]2OCC[C@H]21)S(=O)(=O)c1ccc(N)cc1 | BALB/c mouse, plasma | intravenous, 25 mg/kg, 12 h | concentration | 31.4 ng/mL |
| CC(C)Oc1cccc(-c2cnc(N3CCC(C(N)=O)CC3)s2)c1 | male Swiss mouse, brain | oral, 30 mg/kg, 1 h, single dose | concentration | 207 ng/g |
| CS(=O)(=O)CCC#N | human, plasma | oral, 300 mg, single dose, fasted | MRT | 30.5 h |
| CC(C)(Nc1nc(-c2ccccn2)nc2ccccc12)c1ccccn1 | female BALB/c mouse, plasma | intravenous, 1 mg/kg, 15 min | concentration | 963 ng/mL |
| c1cnc2ccc(Nc3nc(NC4CC4)c4nc[nH]c4n3)cc2c1 | human, plasma | oral, 50 mg/m², patients | MRT(0-t) | 6.4 h |
| CC(C)(C)c1ccc(O)c(CN(Cc2cc(C(C)(C)C)ccc2O)C2CCC(NC(N)=O)CC2)c1 (stereo not shown) | male C57BL/6 mouse, brain | intraperitoneal, 25 mg/kg, single dose | half-life | 10.1 h |
| CC(C)(O)c1ccccc1-c1ccc2[nH]c(/C=C/c3ccc(C(F)(F)F)cc3)nc2c1 | male human, plasma | oral, 5 mg, single dose, fasted, healthy volunteers | MRT | 43.6 h |
| O=C(O)C1CCN(c2ncc(-c3ccc4c(c3)OCCCO4)s2)CC1 | male Swiss mouse, plasma | oral, 30 mg/kg, 24 h, single dose | concentration | 1570 ng/mL |
| O=S(=O)(c1ccc(-c2ccc3nccc(Nc4ccncn4)c3c2)cc1)N1CCOCC1 | female BALB/c mouse, plasma | intraperitoneal, 10 mg/kg, 24 h | concentration | 0 ng/mL |
| O=c1nc(N2CCN(CC3CCCCC3)CC2)sc2c([N+](=O)[O-])cc(C(F)(F)F)cc12 | CD-1 mouse, lung | oral, 100 mg/kg, 15 min | concentration | 431 ng/mL |
